Assay results: ChEMBL document CHEMBL1142148, “Antibiotic susceptibility profile of bifidobacteria as affected by oxgall, acid, and hydrogen peroxide stress” (2007)
Converted amounts (≈) assume the structure as drawn.

How the values were obtained:
Bifidobacterium breve [1] = experiment: Antimicrobial activity against 90 mins oxgall-stressed Bifidobacterium breve ATCC 15700 after 18 hrs; format: functional
In short: (§1)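 Cells pelleted from mid-log MRS culture and resuspended in MRS (initial pH 6.5) with 0.3% (wt/vol) oxgall for 90 min anaerobically at 37°C. They were then regrown in MRS pH 6.5 for 24 h (footnote: 18 h) anaerobically and tested for MIC by the same broth microdilution assay. Median of four repetitions.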

Bifidobacterium longum [2] = experiment: Antimicrobial activity against Bifidobacterium longum P/N 601377; format: functional
In short: (§2)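 Broth microdilution in MRS plus 0.05% L-cysteine-HCl. Mid-log culture adjusted to OD650 0.1, giving about 2.5 × 10^4 to 5.0 × 10^4 CFU/well, then added to twofold serial dilutions of agent. Plates incubated anaerobically at 37°C for 18 h and read at OD650. MIC is the lowest concentration matching the uninoculated blank OD, taken as the median of four repeats.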

Bifidobacterium bifidum [3] = experiment: Antimicrobial activity against 90 mins hydrogen peroxide-stressed Bifidobacterium bifidum BB12 after 18 hrs; format: functional
In short: (§3)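 Stress applied for 90 min at 37°C under anaerobic conditions, using MRS (initial pH 6.5) containing H2O2 at each strain's own inhibitory concentration. The H2O2 level was set beforehand by microplate tolerance testing. Challenged cells were regrown in MRS for 24 h (footnote: 18 h) before MIC testing by broth microdilution. Median of four repetitions.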

Bifidobacterium breve [4] = experiment: Antimicrobial activity against 60 min 1 M HCl-stressed Bifidobacterium breve ATCC 15700 after 18 hrs; format: functional
In short: (§4)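 Mid-log MRS culture pelleted and resuspended in MRS broth brought to pH 2.0 with 1 M HCl, held anaerobically at 37°C for 60 min, then subcultured in MRS (pH 6.5) for 24 h anaerobically before MIC testing by broth microdilution (as for unstressed cells). Table footnote gives 18 h anaerobic regrowth after the stress. MIC is the median of four repetitions.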

Bifidobacterium bifidum [5] = experiment: Antimicrobial activity against 60 min 1 M HCl-stressed Bifidobacterium bifidum R0071 after 18 hrs; format: functional; in short: as §4
Bifidobacterium bifidum [6] = experiment: Antimicrobial activity against 90 mins oxgall-stressed Bifidobacterium bifidum R0071 after 18 hrs; format: functional; in short: as §1
Bifidobacterium bifidum [7] = experiment: Antimicrobial activity against Bifidobacterium bifidum ATCC 15696; format: functional; in short: as §2
Bifidobacterium bifidum [8] = experiment: Antimicrobial activity against Bifidobacterium bifidum BB12; format: functional; in short: as §2
Bifidobacterium animalis [9] = experiment: Antimicrobial activity against 90 mins hydrogen peroxide-stressed Bifidobacterium animalis ATCC 27536 after 18 hrs; format: functional; in short: as §3
Bifidobacterium longum [10] = experiment: Antimicrobial activity against Bifidobacterium longum ATCC 15707; format: functional; in short: as §2
Bifidobacterium longum [11] = experiment: Antimicrobial activity against 90 mins hydrogen peroxide-stressed Bifidobacterium longum ATCC 15708 after 18 hrs; format: functional; in short: as §3
Bifidobacterium longum [12] = experiment: Antimicrobial activity against 90 mins hydrogen peroxide-stressed Bifidobacterium longum P/N 601377 after 18 hrs; format: functional; in short: as §3
[13] = test system: Bifidobacterium pseudolongum; experiment: Antimicrobial activity against Bifidobacterium pseudolongum ATCC 25562; format: functional; in short: as §2
Bifidobacterium bifidum [14] = experiment: Antimicrobial activity against 60 min 1 M HCl-stressed Bifidobacterium bifidum BB12 after 18 hrs; format: functional; in short: as §4
Bifidobacterium breve [15] = experiment: Antimicrobial activity against 60 min 1 M HCl-stressed Bifidobacterium breve R0070 after 18 hrs; format: functional; in short: as §4
Bifidobacterium breve [16] = experiment: Antimicrobial activity against Bifidobacterium breve R0070; format: functional; in short: as §2
Bifidobacterium breve [17] = experiment: Antimicrobial activity against 90 mins oxgall-stressed Bifidobacterium breve R0070 after 18 hrs; format: functional; in short: as §1
Bifidobacterium bifidum [18] = experiment: Antimicrobial activity against Bifidobacterium bifidum R0071; format: functional; in short: as §2
Bifidobacterium longum [19] = experiment: Antimicrobial activity against Bifidobacterium longum ATCC 15708; format: functional; in short: as §2
Bifidobacterium bifidum [20] = experiment: Antimicrobial activity against 90 mins hydrogen peroxide-stressed Bifidobacterium bifidum R0071 after 18 hrs; format: functional; in short: as §3
Bifidobacterium longum [21] = experiment: Antimicrobial activity against 60 min 1 M HCl-stressed Bifidobacterium longum ATCC 15707 after 18 hrs; format: functional; in short: as §4
Bifidobacterium bifidum [22] = experiment: Antimicrobial activity against 90 mins oxgall-stressed Bifidobacterium bifidum BB12 after 18 hrs; format: functional; in short: as §1
Bifidobacterium breve [23] = experiment: Antimicrobial activity against 90 mins hydrogen peroxide-stressed Bifidobacterium breve R0070 after 18 hrs; format: functional; in short: as §3
Bifidobacterium breve [24] = experiment: Antimicrobial activity against 90 mins hydrogen peroxide-stressed Bifidobacterium breve ATCC 15700 after 18 hrs; format: functional; in short: as §3
[25] = test system: Bifidobacterium thermophilum; experiment: Antimicrobial activity against 60 min 1 M HCl-stressed Bifidobacterium thermophilum ATCC 25866 after 18 hrs; format: functional; in short: as §4
[26] = test system: Bifidobacterium thermophilum; experiment: Antimicrobial activity against 90 mins hydrogen peroxide-stressed Bifidobacterium thermophilum ATCC 25866 after 18 hrs; format: functional; in short: as §3
[27] = test system: Bifidobacterium thermophilum; experiment: Antimicrobial activity against Bifidobacterium thermophilum ATCC 25866; format: functional; in short: as §2
Bifidobacterium longum [28] = experiment: Antimicrobial activity against 60 min 1 M HCl-stressed Bifidobacterium longum P/N 601377 after 18 hrs; format: functional; in short: as §4
[29] = test system: Bifidobacterium thermophilum; experiment: Antimicrobial activity against 90 mins oxgall-stressed Bifidobacterium thermophilum ATCC 25866 after 18 hrs; format: functional; in short: as §1
[30] = Antimicrobial activity against 90 mins oxgall-stressed Bifidobacterium infantis ATCC 15697 after 18 hrs; format: functional, Bifidobacterium longum subsp. infantis; conditions: Bifidobacterium longum; in short: as §1
Bifidobacterium longum [31] = experiment: Antimicrobial activity against 90 mins hydrogen peroxide-stressed Bifidobacterium longum ATCC 15707 after 18 hrs; format: functional; in short: as §3
Bifidobacterium breve [32] = experiment: Antimicrobial activity against Bifidobacterium breve ATCC 15700; format: functional; in short: as §2
Bifidobacterium longum [33] = experiment: Antimicrobial activity against 90 mins oxgall-stressed Bifidobacterium longum ATCC 15707 after 18 hrs; format: functional; in short: as §1
Bifidobacterium animalis [34] = experiment: Antimicrobial activity against Bifidobacterium animalis ATCC 27536; format: functional; in short: as §2
Bifidobacterium longum [35] = experiment: Antimicrobial activity against 90 mins oxgall-stressed Bifidobacterium longum P/N 601377 after 18 hrs; format: functional; in short: as §1
Bifidobacterium longum [36] = experiment: Antimicrobial activity against 90 mins oxgall-stressed Bifidobacterium longum ATCC 15708 after 18 hrs; format: functional; in short: as §1
Bifidobacterium longum [37] = experiment: Antimicrobial activity against 90 mins oxgall-stressed Bifidobacterium longum R0175 after 18 hrs; format: functional; in short: as §1
Bifidobacterium bifidum [38] = experiment: Antimicrobial activity against 90 mins oxgall-stressed Bifidobacterium bifidum ATCC 15696 after 18 hrs; format: functional; in short: as §1
Bifidobacterium longum [39] = experiment: Antimicrobial activity against Bifidobacterium longum R0175; format: functional; in short: as §2
[40] = Antimicrobial activity against 60 min 1 M HCl-stressed Bifidobacterium infantis ATCC 15697 after 18 hrs; format: functional, Bifidobacterium longum subsp. infantis; conditions: Bifidobacterium longum; in short: as §4
[41] = test system: Bifidobacterium pseudolongum; experiment: Antimicrobial activity against 60 min 1 M HCl-stressed Bifidobacterium pseudolongum ATCC 25562 after 18 hrs; format: functional; in short: as §4
[42] = test system: Bifidobacterium pseudolongum; experiment: Antimicrobial activity against 90 mins oxgall-stressed Bifidobacterium pseudolongum ATCC 25562 after 18 hrs; format: functional; in short: as §1
Bifidobacterium animalis [43] = experiment: Antimicrobial activity against 90 mins oxgall-stressed Bifidobacterium animalis ATCC 27536 after 18 hrs; format: functional; in short: as §1
Bifidobacterium longum [44] = experiment: Antimicrobial activity against 60 min 1 M HCl-stressed Bifidobacterium longum R0175 after 18 hrs; format: functional; in short: as §4
Bifidobacterium longum [45] = experiment: Antimicrobial activity against 90 mins hydrogen peroxide-stressed Bifidobacterium longum R0175 after 18 hrs; format: functional; in short: as §3
[46] = Antimicrobial activity against Bifidobacterium infantis ATCC 15697; format: functional, Bifidobacterium longum subsp. infantis; conditions: Bifidobacterium longum; in short: as §2
Bifidobacterium animalis [47] = experiment: Antimicrobial activity against 60 min 1 M HCl-stressed Bifidobacterium animalis ATCC 27536 after 18 hrs; format: functional; in short: as §4

MIC (Bifidobacterium breve [1]): 0.98 µg/mL (≈ 2.93 µM)
MIC (Bifidobacterium longum [2]): 0.98 µg/mL (≈ 2.93 µM)
MIC (Bifidobacterium bifidum [3]): 0.98 µg/mL (≈ 2.93 µM)
MIC (Bifidobacterium breve [4]): 0.98 µg/mL (≈ 2.93 µM)
MIC (Bifidobacterium bifidum [5]): 1.9 µg/mL (≈ 5.68 µM)
MIC (Bifidobacterium bifidum [6]): 0.98 µg/mL (≈ 2.93 µM)
MIC (Bifidobacterium bifidum [7]): 0.98 µg/mL (≈ 2.93 µM)
MIC (Bifidobacterium bifidum [8]): 0.98 µg/mL (≈ 2.93 µM)
MIC (Bifidobacterium animalis [9]): 0.98 µg/mL (≈ 2.93 µM)
MIC (Bifidobacterium longum [10]): 0.98 µg/mL (≈ 2.93 µM)
MIC (Bifidobacterium longum [11]): 0.98 µg/mL (≈ 2.93 µM)
MIC (Bifidobacterium longum [12]): 0.98 µg/mL (≈ 2.93 µM)
MIC [13]: 0.98 µg/mL (≈ 2.93 µM)
MIC (Bifidobacterium bifidum [14]): 0.98 µg/mL (≈ 2.93 µM)
MIC (Bifidobacterium breve [15]): 1.9 µg/mL (≈ 5.68 µM)
MIC (Bifidobacterium breve [16]): 1.9 µg/mL (≈ 5.68 µM)
MIC (Bifidobacterium breve [17]): 0.98 µg/mL (≈ 2.93 µM)
MIC (Bifidobacterium bifidum [18]): 3.9 µg/mL (≈ 11.7 µM)
MIC (Bifidobacterium longum [19]): 0.98 µg/mL (≈ 2.93 µM)
MIC (Bifidobacterium bifidum [20]): 0.98 µg/mL (≈ 2.93 µM)
MIC (Bifidobacterium longum [21]): 0.98 µg/mL (≈ 2.93 µM)
MIC (Bifidobacterium bifidum [22]): 0.98 µg/mL (≈ 2.93 µM)
MIC (Bifidobacterium breve [23]): 0.98 µg/mL (≈ 2.93 µM)
MIC (Bifidobacterium breve [24]): 0.98 µg/mL (≈ 2.93 µM)
MIC [25]: 0.98 µg/mL (≈ 2.93 µM)
MIC [26]: 0.98 µg/mL (≈ 2.93 µM)
MIC [27]: 0.98 µg/mL (≈ 2.93 µM)
MIC (Bifidobacterium longum [28]): 0.98 µg/mL (≈ 2.93 µM)
MIC [29]: 0.98 µg/mL (≈ 2.93 µM)
MIC [30]: 0.98 µg/mL (≈ 2.93 µM)
MIC (Bifidobacterium longum [31]): 0.98 µg/mL (≈ 2.93 µM)
MIC (Bifidobacterium breve [32]): 0.98 µg/mL (≈ 2.93 µM)
MIC (Bifidobacterium longum [33]): 0.98 µg/mL (≈ 2.93 µM)
MIC (Bifidobacterium animalis [34]): 0.98 µg/mL (≈ 2.93 µM)
MIC (Bifidobacterium longum [35]): 0.98 µg/mL (≈ 2.93 µM)
MIC (Bifidobacterium longum [36]): 0.98 µg/mL (≈ 2.93 µM)
MIC (Bifidobacterium longum [37]): 0.98 µg/mL (≈ 2.93 µM)
MIC (Bifidobacterium bifidum [38]): 0.98 µg/mL (≈ 2.93 µM)
MIC (Bifidobacterium longum [39]): 3.9 µg/mL (≈ 11.7 µM)
MIC [40]: 0.98 µg/mL (≈ 2.93 µM)
MIC [41]: 0.98 µg/mL (≈ 2.93 µM)
MIC [42]: 0.98 µg/mL (≈ 2.93 µM)
MIC (Bifidobacterium animalis [43]): 0.98 µg/mL (≈ 2.93 µM)
MIC (Bifidobacterium longum [44]): 0.98 µg/mL (≈ 2.93 µM)
MIC (Bifidobacterium longum [45]): 0.98 µg/mL (≈ 2.93 µM)
MIC [46]: 0.98 µg/mL (≈ 2.93 µM)
MIC (Bifidobacterium animalis [47]): 0.98 µg/mL (≈ 2.93 µM)
SMILES: CC1(C)S[C@@H]2[C@H](NC(=O)Cc3ccccc3)C(=O)N2[C@H]1C(=O)O [PENICILLIN G]
